Experimental data taken from ChEMBL document CHEMBL1773009, “Red-fluorescent argininamide-type NPY Y1 receptor antagonists as pharmacological tools” (Bioorg Med Chem, 2011).
The source made the active and inactive calls. The calls are words filed in the database; no cut-off is given here.

Legend:
[1] = Chemical stability of the compound in DMSO at below 0 degC; assay type: physicochemical
[2] = biological target: T1, Neuropeptide Y receptor type 1 (Homo sapiens) (UniProt P25929); experiment: Antagonist activity at Y1R in human HEL cells assessed as inhibition of pNPY induced [Ca2+] mobilisation; assay type: functional, cell-based
T1 sequence (whole entry): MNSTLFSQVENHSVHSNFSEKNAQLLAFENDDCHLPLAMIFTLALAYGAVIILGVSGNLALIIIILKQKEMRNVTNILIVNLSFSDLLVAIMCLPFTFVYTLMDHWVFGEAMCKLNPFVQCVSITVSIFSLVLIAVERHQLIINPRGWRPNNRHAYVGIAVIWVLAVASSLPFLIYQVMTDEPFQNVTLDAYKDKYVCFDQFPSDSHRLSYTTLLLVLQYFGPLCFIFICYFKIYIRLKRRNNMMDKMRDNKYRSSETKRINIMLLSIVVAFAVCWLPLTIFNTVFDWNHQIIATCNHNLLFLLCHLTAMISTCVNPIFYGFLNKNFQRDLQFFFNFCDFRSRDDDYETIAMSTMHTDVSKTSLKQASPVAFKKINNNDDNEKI

[3] = biological target: T2, Neuropeptide Y receptor type 1 (Homo sapiens, UniProt P25929); experiment: Displacement of [3H]-UR-MK114 from Y1R in human SK-N-MC cells; assay type: cell-based
T2 sequence (P25929 whole entry): T1 sequence (whole entry)

[4] = biological target: T1, Neuropeptide Y receptor type 1 (Homo sapiens); experiment: Antagonist activity at Y1R in human MCF-7 cells at 50 nM after 5 to 8 mins by fluorescence confocal microscopy; assay type: functional, cell-based; conditions: MCF7
Method in brief: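 MCF-7-Y1 cells (MCF-7 subclone with 2–3-fold higher Y1R expression) pretreated 48 or 72 h with 1 nM 17β-estradiol; live-cell confocal imaging of fluorescent ligand (50–80 nM) after 5–23 min at rt in Leibovitz L15; non-specific binding with excess BIBP 3226 (5 µM or 80–125-fold); autofluorescence control.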

[5] = biological target: Neuropeptide Y receptor type 4 (Homo sapiens, UniProt P50391); experiment: Displacement of Cy5-[K4]-hpp from human Y4R expressed in CHO cells by flow cytometry; assay type: cell-based
Neuropeptide Y receptor type 4, sequence (P50391 whole entry): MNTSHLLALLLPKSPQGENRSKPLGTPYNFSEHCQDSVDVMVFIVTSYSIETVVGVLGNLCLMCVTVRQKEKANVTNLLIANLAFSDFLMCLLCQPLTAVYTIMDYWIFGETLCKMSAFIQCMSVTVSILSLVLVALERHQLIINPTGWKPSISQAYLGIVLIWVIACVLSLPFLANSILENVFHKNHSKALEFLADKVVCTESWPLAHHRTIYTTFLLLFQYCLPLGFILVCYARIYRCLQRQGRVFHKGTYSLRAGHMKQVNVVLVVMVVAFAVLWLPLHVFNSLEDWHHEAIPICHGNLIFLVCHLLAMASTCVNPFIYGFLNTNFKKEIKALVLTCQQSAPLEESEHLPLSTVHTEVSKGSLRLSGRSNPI
Method in brief: (§1)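 Flow cytometric displacement of labelled peptides: Cy5-[K4]-hPP on CHO-Y4 cells; Dy-635-pNPY or Cy5-pNPY on CHO-Y2 and HEC-1B-Y5 cells. Test ligands only at 1 and 10 µM or at 0.3 and 1 µM; for the red-excitable ligand, its own fluorescence without peptide was subtracted.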

[6] = biological target: T3, Neuropeptide Y receptor type 5 (Homo sapiens, UniProt Q15761); experiment: Displacement of Dy-635-pNPY from human Y5R expressed in HEC-1B cells by flow cytometry
T3 sequence (Q15761 whole entry): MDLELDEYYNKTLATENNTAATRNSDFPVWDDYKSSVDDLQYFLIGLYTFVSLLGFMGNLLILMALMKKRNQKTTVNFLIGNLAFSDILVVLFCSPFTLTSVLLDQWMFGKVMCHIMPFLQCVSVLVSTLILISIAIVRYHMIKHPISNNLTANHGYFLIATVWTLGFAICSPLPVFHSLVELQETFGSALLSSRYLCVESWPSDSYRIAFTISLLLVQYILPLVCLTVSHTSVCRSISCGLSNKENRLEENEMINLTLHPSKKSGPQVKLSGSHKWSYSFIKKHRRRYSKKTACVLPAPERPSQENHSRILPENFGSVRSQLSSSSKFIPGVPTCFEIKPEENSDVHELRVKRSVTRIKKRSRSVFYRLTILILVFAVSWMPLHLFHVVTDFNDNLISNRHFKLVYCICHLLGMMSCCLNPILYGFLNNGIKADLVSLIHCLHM

[7] = biological target: T2, Neuropeptide Y receptor type 1; experiment: Displacement of [3H]-UR-MK114 from Y1R in human SK-N-MC cells by radioligand competition binding
[8] = Chemical stability in aqueous buffer assessed as compound decomposition after 20 mins at pH 7 by HPCL; assay type: physicochemical; conditions: read-out: Activity
Method in brief: (§2)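 Compound at 50 µM final (from 1 mM DMSO stock) in PBS pH 7.0, 20 °C; aliquots at 20 and 90 min diluted with acetonitrile/H2O/1% TFA, analysed by RP-HPLC (220 nm); release of parent argininamide quantified against a five-point calibration curve (0.3–25 µM).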

[9] = Chemical stability in aqueous buffer assessed as compound decomposition after 90 mins at pH 7 by HPCL; assay type: physicochemical; conditions: read-out: Activity; method in brief: as §2
[10] = biological target: T4, Neuropeptide Y receptor type 2 (Homo sapiens, UniProt P49146); experiment: Displacement of Dy-635-pNPY from human Y2R expressed in CHO cells by flow cytometry; assay type: cell-based; method in brief: as §1
T4 sequence (P49146 whole entry): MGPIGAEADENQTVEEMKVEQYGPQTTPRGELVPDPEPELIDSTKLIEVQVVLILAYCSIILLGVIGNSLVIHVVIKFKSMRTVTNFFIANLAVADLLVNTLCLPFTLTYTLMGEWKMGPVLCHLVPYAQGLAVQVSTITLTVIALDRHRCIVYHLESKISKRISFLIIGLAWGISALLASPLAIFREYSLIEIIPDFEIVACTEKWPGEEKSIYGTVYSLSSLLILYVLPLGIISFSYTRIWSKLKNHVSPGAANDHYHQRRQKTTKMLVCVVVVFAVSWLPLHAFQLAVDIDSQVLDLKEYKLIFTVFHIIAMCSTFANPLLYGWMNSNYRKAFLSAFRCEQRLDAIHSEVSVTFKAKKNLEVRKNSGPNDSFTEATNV

SMILES | Stability [1] | Kb [2] | Ki [3] | other results
CN(C)c1ccc(/C=C/C=C/c2sc3ccccc3[n+]2CCCC(=O)O)cc1.O=C([O-])C(F)(F)F | 12 months | – | – | –
NCCCCNC(=O)/N=C(/N)NCCC[C@@H](NC(=O)C(c1ccccc1)c1ccccc1)C(=O)NCc1ccc(O)cc1 | – | 16 nM | 4.3 nM | –
Cc1cc(/C=C\C=C2\N(C)c3ccc4ccccc4c3C2(C)C)cc(C)[n+]1CCOCCOCCNC(=O)CCCCCCC(=O)/N=C(/N)NCCC[C@@H](NC(=O)C(c1ccccc1)c1ccccc1)C(=O)NCc1ccc(O)cc1.O=C([O-])C(F)(F)F | 12 months | 7.8 nM | 130 nM | –
Cc1cc(/C=C/c2cc3c4c(c2)CCCN4CCC3)cc(C)[n+]1CCCCNC(=O)/N=C(/N)NCCC[C@@H](NC(=O)C(c1ccccc1)c1ccccc1)C(=O)NCc1ccc(O)cc1.O=C([O-])C(F)(F)F | 12 months | 7.2 nM | 140 nM | –
CN(C)c1ccc(/C=C/C=C/c2sc3ccccc3[n+]2CCCC(=O)NCCNC(=O)CCCC(=O)/N=C(/N)NCCC[C@@H](NC(=O)C(c2ccccc2)c2ccccc2)C(=O)NCc2ccc(O)cc2)cc1.O=C([O-])C(F)(F)F | 12 months | 2.4 nM | 42 nM | –
Cc1cc(/C=C/c2cc3c4c(c2)CCCN4CCC3)cc(C)[n+]1CCOCCOCCOCCC(=O)/N=C(/N)NCCC[C@@H](NC(=O)C(c1ccccc1)c1ccccc1)C(=O)NCc1ccc(O)cc1.O=C([O-])C(F)(F)F | 12 months | 4.1 nM | 97 nM | –
Cc1cc(/C=C/c2cc3c4c(c2)CCCN4CCC3)cc(C)[n+]1CCNC(=O)CCCC(=O)/N=C(/N)NCCC[C@@H](NC(=O)C(c1ccccc1)c1ccccc1)C(=O)NCc1ccc(O)cc1.O=C([O-])C(F)(F)F | 12 months | 6 nM | 22 nM | Activity [4]: Active; IC50 [5]: > 10000 nM; Ki [5]: > 3000 nM; IC50 [6]: > 10000 nM; Ki [6]: > 5000 nM; Ki [7]: 22 nM; degraded at 20 min [8]: 1%; degraded at 1.5 h [9]: 2.6%; IC50 [10]: > 10000 nM; Ki [10]: > 3000 nM
Cc1cc(/C=C/C=C/c2ccc(N(C)C)cc2)cc(C)[n+]1CCCCCC(=O)/N=C(/N)NCCC[C@@H](NC(=O)C(c1ccccc1)c1ccccc1)C(=O)NCc1ccc(O)cc1.O=C([O-])C(F)(F)F | 12 months | 3.7 nM | 50 nM | –
Cc1cc(/C=C/C=C2\N(C)c3ccc4ccccc4c3C2(C)C)cc(C)[n+]1CCOCCOCCNC(=O)CCCCC(=O)/N=C(/N)NCCC[C@@H](NC(=O)C(c1ccccc1)c1ccccc1)C(=O)NCc1ccc(O)cc1.O=C([O-])C(F)(F)F | 12 months | 8 nM | 130 nM | –
CN(C)c1ccc(/C=C/C=C/c2sc3ccccc3[n+]2CCCC(=O)ON2C(=O)CCC2=O)cc1.O=C([O-])C(F)(F)F | 12 months | – | – | –
Cc1cc(/C=C/c2cc3c4c(c2)CCCN4CCC3)cc(C)[n+]1CCCNC(=O)CCCC(=O)/N=C(/N)NCCC[C@@H](NC(=O)C(c1ccccc1)c1ccccc1)C(=O)NCc1ccc(O)cc1.O=C([O-])C(F)(F)F | 12 months | 11 nM | 38 nM | –
NCCCCCC(=O)NC(N)=NCCC[C@@H](NC(=O)C(c1ccccc1)c1ccccc1)C(=O)NCc1ccc(O)cc1 | – | – | 19 nM | –
Cc1cc(/C=C/c2cc3c4c(c2)CCCN4CCC3)cc(C)[n+]1CCCCCC(=O)/N=C(/N)NCCC[C@@H](NC(=O)C(c1ccccc1)c1ccccc1)C(=O)NCc1ccc(CNC(N)=O)cc1.O=C([O-])C(F)(F)F | 12 months | 12 nM | 23 nM | Activity [4]: Active; degraded at 20 min [8]: 0%; degraded at 1.5 h [9]: < 0.5%
N=C(N)N(CCC[C@@H](NC(=O)C(c1ccccc1)c1ccccc1)C(=O)NCc1ccc(O)cc1)C(=O)NCCCCN | – | 510 nM | 38 nM | –
Cc1cc(/C=C/C=C/c2ccc(N(C)C)cc2)cc(C)[n+]1CCCCNC(=O)/N=C(/N)NCCC[C@@H](NC(=O)C(c1ccccc1)c1ccccc1)C(=O)NCc1ccc(O)cc1.O=C([O-])C(F)(F)F | 12 months | 7.6 nM | 150 nM | –
NCCCCCC(=O)/N=C(/N)NCCC[C@@H](NC(=O)C(c1ccccc1)c1ccccc1)C(=O)NCc1ccc(O)cc1 | – | 95 nM | – | –
Cc1cc(/C=C/c2cc3c4c(c2)CCCN4CCC3)cc(C)[n+]1CCN(CCNC(=O)CCCCC(=O)/N=C(\N)NCCC[C@@H](NC(=O)C(c1ccccc1)c1ccccc1)C(=O)NCc1ccc(O)cc1)CCNC(=O)CCCCC(=O)/N=C(\N)NCCC[C@@H](NC(=O)C(c1ccccc1)c1ccccc1)C(=O)NCc1ccc(O)cc1.O=C([O-])C(F)(F)F | 12 months | 1.2 nM | 61 nM | degraded at 20 min [8]: 0%; degraded at 1.5 h [9]: < 0.5%
Cc1cc(/C=C/c2cc3c4c(c2)CCCN4CCC3)cc(C)[n+]1CCCCCC(=O)/N=C(/N)NCCC[C@@H](NC(=O)C(c1ccccc1)c1ccccc1)C(=O)NCc1ccc(O)cc1.O=C([O-])C(F)(F)F | 12 months | – | 29 nM | –
Cc1cc(/C=C/C=C2\N(C)c3ccc4ccccc4c3C2(C)C)cc(C)[n+]1CCOCCOCCNC(=O)CCCC(=O)/N=C(/N)NCCC[C@@H](NC(=O)C(c1ccccc1)c1ccccc1)C(=O)NCc1ccc(O)cc1.O=C([O-])C(F)(F)F | 12 months | 6.8 nM | 96 nM | –
Cc1cc(/C=C/C=C/c2ccc(N(C)C)cc2)cc(C)[n+]1CCOCCOCC(=O)/N=C(/N)NCCC[C@@H](NC(=O)C(c1ccccc1)c1ccccc1)C(=O)NCc1ccc(O)cc1.O=C([O-])C(F)(F)F | 12 months | 11 nM | 24 nM | Activity [4]: Active
Cc1cc(/C=C/c2cc3c4c(c2)CCCN4CCC3)cc(C)[n+]1CCN(CCNC(=O)CCCCCCC(=O)/N=C(\N)NCCC[C@@H](NC(=O)C(c1ccccc1)c1ccccc1)C(=O)NCc1ccc(O)cc1)CCNC(=O)CCCCCCC(=O)/N=C(\N)NCCC[C@@H](NC(=O)C(c1ccccc1)c1ccccc1)C(=O)NCc1ccc(O)cc1.O=C([O-])C(F)(F)F | 12 months | 0.6 nM | 100 nM | –
